Measured values of several laboratories.
Lines come from different studies, so protocols differ.
PDE10A: cAMP and cAMP-inhibited cGMP 3',5'-cyclic phosphodiesterase 10A (PDE10A, Homo sapiens, UniProt Q9Y233)
SLC6A3: Sodium-dependent dopamine transporter (SLC6A3, Homo sapiens, UniProt Q01959)

Structure (SMILES)	target	read-out	mode	technique	cells	concentration	inhibition [%]
Cc1cc(O)c(-c2ccc([C@@H](C)CN(C)C)cc2)c2c1[nH]c(=O)c1sccc12	Serine/threonine-protein kinase D1 (PRKD1, Homo sapiens, UniProt Q15139)	enzyme activity	inhibitor	–	–	0.1 µM	-0.107
COc1ccc2nccc(Cc3cccc(-c4cnn(C5COC5)c4)c3)c2c1	PDE10A	enzyme activity	inhibitor	FP	–	0.1 µM	3
N#CC[C@@]12C[C@@H]1[C@@H](n1cnc3c(NCc4cccc(Cl)c4)nc(C#Cc4ccc(Cl)s4)nc31)[C@H](O)[C@@H]2O	SLC6A3	ligand displacement	–	radioligand	–	10 µM	89
NC/C(=C\F)COc1cccc(Cn2c(=S)[nH]c(=O)c3[nH]cnc32)c1	Sodium- and chloride-dependent GABA transporter 1 (Slc6a1, Rattus norvegicus, UniProt P23978)	ligand displacement	–	radioligand	–	10 µM	< 50
c1ccc(-c2cccc(Cc3ncnc4ccccc34)c2)cc1	PDE10A	enzyme activity	inhibitor	FP	–	0.1 µM	0
N#CC[C@@]12C[C@@H]1[C@@H](n1cnc3c(Nc4ccccc4)nc(C#Cc4ccc(Cl)s4)nc31)[C@H](O)[C@@H]2O	SLC6A3	ligand displacement	–	radioligand	–	10 µM	18
COc1ccc(Cc2nccc3cc(C4COC4)ccc23)cc1OC	PDE10A	enzyme activity	inhibitor	FP	–	0.1 µM	0
C#Cc1cc(-c2cc(Nc3nc(N[C@@H](C)c4ccc(F)cn4)ncc3Cl)n[nH]2)ccc1C=O	Mitogen-activated protein kinase 15 (MAPK15, Homo sapiens, UniProt Q8TD08)	enzyme activity	inhibitor	–	–	0.2 µM	11.5
CCOC(=O)[C@@]12C[C@@H]1[C@@H](n1cnc3c(NCCCCCc4ccccc4)nc(C#Cc4ccccc4)nc31)[C@H](O)[C@@H]2O	SLC6A3	transporter uptake	inhibitor	radiometric	HEK293	10 µM	9
